System: HEK-293T
Experiment: Multiplex assay against HEK293T
Type: toxicity, cell-based
Conditions: human
Method in brief: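 On a CQ1 microscope at 37°C and 5% CO2, live cells were imaged after compound addition. They had been stained at seeding with Hoechst33342, BioTracker Green Microtubule Cytoskeleton Dye, MitoTracker Red and Annexin V Alexa Fluor 680. CellPathfinder machine-learning gating assigned cells to Hoechst high-intensity objects or normal cells, normal cells to healthy, pyknosed or fragmented nuclei, and pyknosed cells to mitotic or apoptotic. Tubulin, mitochondrial-mass and membrane-permeability phenotypes are per cents of healthy-nucleus cells.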

[1] = 12 h, 1 µM, compound concentration 1 uM, replicate 1
[2] = 12 h, 1 µM, compound concentration 1 uM, replicate 2
[3] = 12 h, 10 µM, compound concentration 10 uM, replicate 1
[4] = 12 h, 10 µM, compound concentration 10 uM, replicate 2
[5] = 24 h, 1 µM, compound concentration 1 uM, replicate 1
[6] = 24 h, 1 µM, compound concentration 1 uM, replicate 2
[7] = 24 h, 10 µM, compound concentration 10 uM, replicate 1
[8] = 24 h, 10 µM, compound concentration 10 uM, replicate 2
[9] = 48 h, 1 µM, compound concentration 1 uM, replicate 1
[10] = 48 h, 1 µM, compound concentration 1 uM, replicate 2
[11] = 48 h, 10 µM, compound concentration 10 uM, replicate 1
[12] = 48 h, 10 µM, compound concentration 10 uM, replicate 2

Cc1noc(-c2ccc(-c3ccc(CC(=O)O)cc3)cc2)c1NC(=O)O[C@H](C)c1ccccc1Cl
Population Apoptotic (%) [1]: 29%
Population Fragmented Nuclei (%) [1]: 7%
Population Healthy Nuclei (%) [1]: 79%
Population Hoechst High Intensity Objects (%) [1]: 5%
Population Membrane Permeable-Phenotype (%) [1]: 0%
Population Mitochondria Different-Phenotype (%) [1]: 38%
Population Mitotic Cells (%) [1]: 70%
Population Normal (%) [1]: 94%
Population Pyknosed Nuclei (%) [1]: 13%
Population Tubulin-Different-Phenotype (%) [1]: 29%
Total Cell Count [1]: 403
Population Apoptotic (%) [2]: 59%
Population Fragmented Nuclei (%) [2]: 4%
Population Healthy Nuclei (%) [2]: 77%
Population Hoechst High Intensity Objects (%) [2]: 11%
Population Mitochondria Different-Phenotype (%) [2]: 69%
Population Mitotic Cells (%) [2]: 40%
Population Normal (%) [2]: 88%
Population Pyknosed Nuclei (%) [2]: 17%
Population Tubulin-Different-Phenotype (%) [2]: 28%
Total Cell Count [2]: 296
Population Apoptotic (%) [3]: 51%
Population Fragmented Nuclei (%) [3]: 11%
Population Healthy Nuclei (%) [3]: 68%
Population Hoechst High Intensity Objects (%) [3]: 7%
Population Membrane Permeable-Phenotype (%) [3]: 0%
Population Mitochondria Different-Phenotype (%) [3]: 72%
Population Mitotic Cells (%) [3]: 48%
Population Normal (%) [3]: 92%
Population Pyknosed Nuclei (%) [3]: 20%
Population Tubulin-Different-Phenotype (%) [3]: 65%
Total Cell Count [3]: 295
Population Apoptotic (%) [4]: 41%
Population Fragmented Nuclei (%) [4]: 8%
Population Healthy Nuclei (%) [4]: 72%
Population Hoechst High Intensity Objects (%) [4]: 14%
Population Mitochondria Different-Phenotype (%) [4]: 69%
Population Mitotic Cells (%) [4]: 58%
Population Normal (%) [4]: 85%
Population Pyknosed Nuclei (%) [4]: 18%
Population Tubulin-Different-Phenotype (%) [4]: 34%
Total Cell Count [4]: 341
Population Apoptotic (%) [5]: 22%
Population Fragmented Nuclei (%) [5]: 10%
Population Healthy Nuclei (%) [5]: 79%
Population Hoechst High Intensity Objects (%) [5]: 5%
Population Membrane Permeable-Phenotype (%) [5]: 0%
Population Mitochondria Different-Phenotype (%) [5]: 23%
Population Mitotic Cells (%) [5]: 77%
Population Normal (%) [5]: 94%
Population Pyknosed Nuclei (%) [5]: 9%
Population Tubulin-Different-Phenotype (%) [5]: 17%
Total Cell Count [5]: 570
Population Apoptotic (%) [6]: 40%
Population Fragmented Nuclei (%) [6]: 9%
Population Healthy Nuclei (%) [6]: 80%
Population Hoechst High Intensity Objects (%) [6]: 7%
Population Mitochondria Different-Phenotype (%) [6]: 42%
Population Mitotic Cells (%) [6]: 60%
Population Normal (%) [6]: 92%
Population Tubulin-Different-Phenotype (%) [6]: 20%
Total Cell Count [6]: 378
Population Apoptotic (%) [7]: 39%
Population Fragmented Nuclei (%) [7]: 7%
Population Healthy Nuclei (%) [7]: 76%
Population Hoechst High Intensity Objects (%) [7]: 8%
Population Membrane Permeable-Phenotype (%) [7]: 1%
Population Mitochondria Different-Phenotype (%) [7]: 58%
Population Mitotic Cells (%) [7]: 60%
Population Normal (%) [7]: 91%
Population Pyknosed Nuclei (%) [7]: 16%
Population Tubulin-Different-Phenotype (%) [7]: 47%
Total Cell Count [7]: 352
Population Apoptotic (%) [8]: 32%
Population Fragmented Nuclei (%) [8]: 9%
Population Healthy Nuclei (%) [8]: 75%
Population Hoechst High Intensity Objects (%) [8]: 16%
Population Membrane Permeable-Phenotype (%) [8]: 0%
Population Mitochondria Different-Phenotype (%) [8]: 53%
Population Mitotic Cells (%) [8]: 68%
Population Normal (%) [8]: 83%
Population Pyknosed Nuclei (%) [8]: 15%
Population Tubulin-Different-Phenotype (%) [8]: 38%
Total Cell Count [8]: 390
Population Apoptotic (%) [9]: 17%
Population Fragmented Nuclei (%) [9]: 11%
Population Healthy Nuclei (%) [9]: 82%
Population Hoechst High Intensity Objects (%) [9]: 4%
Population Membrane Permeable-Phenotype (%) [9]: 1%
Population Mitochondria Different-Phenotype (%) [9]: 20%
Population Mitotic Cells (%) [9]: 82%
Population Normal (%) [9]: 95%
Population Pyknosed Nuclei (%) [9]: 5%
Population Tubulin-Different-Phenotype (%) [9]: 14%
Total Cell Count [9]: 930
Population Apoptotic (%) [10]: 35%
Population Fragmented Nuclei (%) [10]: 12%
Population Healthy Nuclei (%) [10]: 76%
Population Membrane Permeable-Phenotype (%) [10]: 0%
Population Mitochondria Different-Phenotype (%) [10]: 34%
Population Mitotic Cells (%) [10]: 64%
Population Pyknosed Nuclei (%) [10]: 10%
Population Tubulin-Different-Phenotype (%) [10]: 21%
Total Cell Count [10]: 494
Population Apoptotic (%) [11]: 38%
Population Fragmented Nuclei (%) [11]: 10%
Population Healthy Nuclei (%) [11]: 79%
Population Hoechst High Intensity Objects (%) [11]: 6%
Population Membrane Permeable-Phenotype (%) [11]: 0%
Population Mitochondria Different-Phenotype (%) [11]: 40%
Population Mitotic Cells (%) [11]: 61%
Population Normal (%) [11]: 93%
Population Pyknosed Nuclei (%) [11]: 10%
Population Tubulin-Different-Phenotype (%) [11]: 33%
Total Cell Count [11]: 445
Population Apoptotic (%) [12]: 46%
Population Fragmented Nuclei (%) [12]: 13%
Population Healthy Nuclei (%) [12]: 74%
Population Hoechst High Intensity Objects (%) [12]: 10%
Population Membrane Permeable-Phenotype (%) [12]: 1%
Population Mitochondria Different-Phenotype (%) [12]: 35%
Population Mitotic Cells (%) [12]: 53%
Population Normal (%) [12]: 89%
Population Pyknosed Nuclei (%) [12]: 11%
Population Tubulin-Different-Phenotype (%) [12]: 25%
Total Cell Count [12]: 508
